What was measured:
STIM1/Orai1 = STIM1/Orai1 (Homo sapiens, UniProt Q13586); assay: Store-operated Ca2+ entry; type: cell-based; conditions: Tg 2 μM, 1 mM Ca2+, ELP-004 0 to 1 mM
In short: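 STIM1–YFP was electroporated into HEK293 cells, which were selected with puromycin (5 µg/ml) and cloned for highest YFP. Orai1–CFP was then added, followed by G418 selection and cloning for highest YFP/CFP and screening for SOCE. Fura2-loaded cells (2 µM, 30 min, RT) were held 10 min in Ca²⁺-free pH 7.2 buffer with thapsigargin (2 µM) and test compound. After baseline, 1 mM Ca²⁺ was added; the read-out was the 340/380 ratio.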

TRPC7 = biological target: T1, TRPC7 (Homo sapiens, UniProt Q9HCX4); assay: Carbachol-induced Sr2+ entry in TRPC7-overexpressing HEK293 cells; type: cell-based; conditions: read-out: IC50 of Cch-induced Sr2+ entry; Cch 100 nM, Sr2+ 3 mM
T1 sequence (Q9HCX4 1-862): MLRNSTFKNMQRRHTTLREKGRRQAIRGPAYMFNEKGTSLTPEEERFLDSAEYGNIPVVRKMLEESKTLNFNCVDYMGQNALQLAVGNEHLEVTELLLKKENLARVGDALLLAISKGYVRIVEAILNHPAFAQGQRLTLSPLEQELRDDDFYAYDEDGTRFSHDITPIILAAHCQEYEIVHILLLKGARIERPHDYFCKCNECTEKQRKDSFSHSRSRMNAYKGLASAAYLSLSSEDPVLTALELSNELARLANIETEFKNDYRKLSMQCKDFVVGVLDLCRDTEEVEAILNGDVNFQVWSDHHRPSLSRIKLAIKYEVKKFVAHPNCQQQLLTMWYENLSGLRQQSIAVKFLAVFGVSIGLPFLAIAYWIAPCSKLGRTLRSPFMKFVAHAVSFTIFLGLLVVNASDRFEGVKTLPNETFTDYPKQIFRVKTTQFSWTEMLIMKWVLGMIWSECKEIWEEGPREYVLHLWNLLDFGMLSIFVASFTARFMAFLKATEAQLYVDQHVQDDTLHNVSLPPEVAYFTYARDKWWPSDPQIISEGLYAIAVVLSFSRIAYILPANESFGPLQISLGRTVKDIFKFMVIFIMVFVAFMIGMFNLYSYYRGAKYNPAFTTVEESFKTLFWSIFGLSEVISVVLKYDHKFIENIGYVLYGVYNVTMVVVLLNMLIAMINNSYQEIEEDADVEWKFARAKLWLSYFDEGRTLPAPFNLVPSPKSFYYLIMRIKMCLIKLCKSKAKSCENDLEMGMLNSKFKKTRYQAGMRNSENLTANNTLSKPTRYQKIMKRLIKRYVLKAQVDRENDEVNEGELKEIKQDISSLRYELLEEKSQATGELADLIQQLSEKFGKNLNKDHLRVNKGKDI
In short: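 HEK293 cells were electroporated with GFP-tagged TRPC4, TRPC5 or TRPC7, plated after 24 h and cultured 48 h under selection; only high-GFP cells were analysed. Coverslip cells were loaded with Fura2 (2 µM) and treated with carbachol (100 nM) plus test compound (0 to 100 µM). Entry was measured after adding Sr²⁺ (3 mM), read as the 340/380 ratio; n = 3 to 5.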

[1] = tested on: TRPC4^−/− and TRPC(1–7)^−/− BMSMCs; assay: Osteoclastogenesis from TRPC4−/− and TRPC; type: cell-based, mouse
In short: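 Myeloid cells from bone marrow and spleen of TRPC4−/− and TRPC(1–7)−/− mice were cultured in αMEM, 10% FBS and mCSF (50 ng/ml). RANKL (1 or 100 ng/ml) was added at 24 h, and TNFα (2 ng/ml) and test compound (100 nM) 2–3 days later as indicated. Cultures ran 14–21 days with feeding every 3–5 days before TRAP, Ca²⁺ and pit read-outs.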

Human PBMCs = assay: Basal Ca2+ and Ca2+ oscillations in human PBMC-derived osteoclasts; type: cell-based; conditions: ELP-004 100 nM; for effect on basal Ca2+ levels: 14 days
In short: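 Human PBMCs cultured in αMEM with 10% FBS and human mCSF (50 ng/ml). At 24 h, RANKL (1 or 100 ng/ml) was added; 2–3 days later, human TNFα (2 ng/ml) and test compound (100 nM) were added where indicated. On day 14, coverslip cells were Fura2-loaded (2 µM, 30 min, RT) in buffer with 1 mM Ca²⁺ (pH 7.2) and de-esterified 30 min. Basal 340/380 ratio was recorded 3–5 min in 30–50 cells and plotted against variance.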

SKG mice = assay: SKG mouse model of RA; type: in vivo; conditions: for bone surface density (BS/TV): femur trabecular bone
In short: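 Male and female SKG mice received zymosan A (2 mg, single i.p., saline) at 8 weeks of age. From day 3, they were gavaged daily for 8 weeks with test compound in a PLGA lipid nanoemulsion (180 mg/kg) or vehicle. Paws were scored blind weekly to day 56. Micro-CT covered calcaneal pore volume and connectivity density, femoral trabecular bone (1.75 mm) and L5 (2.15 mm), with BMD calibrated against hydroxyapatite phantoms. Analysis used one-tailed unpaired t or Mann-Whitney tests.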

Chain of STIM1/Orai1 (Q13586 23-685, species assumed): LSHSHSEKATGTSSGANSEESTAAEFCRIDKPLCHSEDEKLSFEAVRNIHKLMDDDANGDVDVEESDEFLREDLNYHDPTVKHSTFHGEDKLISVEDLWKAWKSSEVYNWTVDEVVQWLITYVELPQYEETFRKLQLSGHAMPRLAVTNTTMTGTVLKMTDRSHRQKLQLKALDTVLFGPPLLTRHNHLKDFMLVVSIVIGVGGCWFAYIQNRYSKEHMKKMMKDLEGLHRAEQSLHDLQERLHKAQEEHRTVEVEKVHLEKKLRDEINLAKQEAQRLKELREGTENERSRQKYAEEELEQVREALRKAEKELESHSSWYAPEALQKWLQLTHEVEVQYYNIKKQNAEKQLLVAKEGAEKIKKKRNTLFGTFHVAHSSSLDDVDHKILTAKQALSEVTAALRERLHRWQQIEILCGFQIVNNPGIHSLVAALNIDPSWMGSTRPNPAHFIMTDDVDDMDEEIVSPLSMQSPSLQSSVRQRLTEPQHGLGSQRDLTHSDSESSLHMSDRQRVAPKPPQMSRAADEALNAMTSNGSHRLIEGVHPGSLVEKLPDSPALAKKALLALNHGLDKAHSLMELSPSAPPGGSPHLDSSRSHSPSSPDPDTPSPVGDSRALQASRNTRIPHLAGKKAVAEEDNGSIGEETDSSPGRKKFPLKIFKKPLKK

In the case of `CCC(=O)N(C)c1ccc(Cl)c(Cl)c1` [ELP-004], the “effect on STIM1/Orai1-mediated Ca2+ entry” value (STIM1/Orai1) is reported as “largely unaffected”, the IC50 (TRPC7) is reported as 22.8 nM and the “effect on intracellular Ca2+” value ([1]; RANKL or RANKL/TNFα osteoclasts from knockout BMSMCs) is reported as “no effect”. The “effect on TRAP expression” value ([1]; knockout BMSMCs) was “no effect”, the “effect on cell size” value ([1]; knockout BMSMCs) was “no effect” and the effect on multinucleation ([1]; knockout BMSMCs) was “no effect”. The “effect on pit formation” value ([1]; knockout BMSMCs) was “no effect”, the “effect on basal Ca2+ levels” value (Human PBMCs; RANKL (100 ng/ml)) was “significantly lowered” and the “effect on Ca2+ oscillations” value (Human PBMCs; RANKL alone) was “no effect”. For the same compound, the “effect on basal Ca2+ levels” value (Human PBMCs; TNFα (2 ng/ml)/RANKL (1 ng/ml)) was “significantly lowered”, the “effect on Ca2+ oscillation generation” value (Human PBMCs; TNFα/RANKL) was “significantly lowered” and the “arthritic indices versus vehicle controls” value (SKG mice; both male and female, ELP-004–LNE 180 mg/kg daily oral) was “reduced arthritic indices beginning at week 5”. For the same compound, the “bone surface density in the L5 vertebrae versus vehicle” value (SKG mice; both sexes) was “increased”, the “trabecular number in the L5 vertebrae versus vehicle” value (SKG mice; both sexes) was “increased” and the “porosity in the tarsus or calcaneus (μCT)” value (SKG mice; either sex, ELP-004–LNE 180 mg/kg daily oral 8 weeks) was “did not significantly change”. For the same compound, the “joint inflammation in paws (histology)” value (SKG mice; either sex, ELP-004–LNE 180 mg/kg daily oral, without statistical significance) was “only showed a trend”, the “BMD in the femurs versus vehicle” value (SKG mice; female mice) was “increased” and the “bone volume/tissue volume (BV/TV) in the femurs versus vehicle” value (SKG mice; female mice) was “increased”. The “trabecular number in the femurs versus vehicle” value (SKG mice; female mice) was “increased”, the “mean BMD of femurs” value (SKG mice; female mice, ELP-004-treated) was 0.1436 g/mL and the “connectivity density of pores in the calcaneus” value (SKG mice; females, P < 0.05) was “attenuated the increase”. For the same compound, the “rescue of connectivity density of pores in the tarsus” value (SKG mice; females, P = 0.056) was “strong tendency”, the “bone surface density (BS/TV)” value (SKG mice; females, P < 0.05) was 6.78 ± 2.20 mm^−1 and the “connectivity density of pores in the tarsus” value (SKG mice; males, P < 0.05) was “attenuated the increase”. The “bone surface density (BS/TV)” value (SKG mice; males, ELP-004–LNE 180 mg/kg daily oral 8 weeks) was 9.60 ± 2.16 mm^−1 and the “cumulative erosion scores for metatarsals 2, 3, 4 and 5” value (SKG mice; maximum score 12) was “reduced erosions in female (P < 0.05), but not male”.

— article PMC11734723 (Science Advances, 2025)
